# Source: PubChem (Sanford-Burnham Center for Chemical Genomics)
# Rows were chosen to be rich in hits. Some 2.9% of all compounds tested hit in one or more screens of this group.
# Apaf-1 inh – inhibitors of human Apaf-1 apoptosome, primary screen, biochemical, DEVD-Rh110 fluorescence, uHTS. inhibition, % at 20 µM. reconstituted apoptosome caspase-3 activity. 330,000 compounds, 0.71% hits. Apoptotic protease-activating factor 1 (Homo sapiens), O14727; active = inhibition of at least 40% at 20 µM
#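 System: reconstituted apoptosome with Apaf-1, cytochrome c, caspase-9, procaspase-3, dATP; Signal: Rh110 fluorescence intensity; Schedule: 30 min compound preincubation, 50 min activation, room temperature; Reagent: cytochrome c trigger plus (Z-DEVD)2-Rh110 caspase-3 substrate.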
# SENP7 inh – SENP7 protease inhibitors, primary screen, biochemical, luminescence, uHTS. recombinant SENP7, Z-RLRGG-aminoluciferin luminescence, 40 min. inhibition, % at 5 µM. 330,000 compounds, 1.5% hits. Sentrin-specific protease 7 (Homo sapiens), Q9BQF6;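 active = inhibition above about 50% at the single test dose, limit read from the data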
# Target sequence (Q9BQF6 706-1050 limits assumed): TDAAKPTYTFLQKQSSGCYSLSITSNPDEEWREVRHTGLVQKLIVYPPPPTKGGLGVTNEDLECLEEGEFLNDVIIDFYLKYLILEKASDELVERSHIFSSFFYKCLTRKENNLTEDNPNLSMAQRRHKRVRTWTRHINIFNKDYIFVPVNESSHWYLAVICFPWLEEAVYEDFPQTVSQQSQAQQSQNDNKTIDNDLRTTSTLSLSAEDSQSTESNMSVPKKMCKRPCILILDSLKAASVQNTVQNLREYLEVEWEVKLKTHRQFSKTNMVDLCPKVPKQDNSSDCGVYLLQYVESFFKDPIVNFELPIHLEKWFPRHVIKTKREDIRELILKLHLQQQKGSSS
# SENP6 inh – SENP6 protease inhibitors, primary screen, biochemical, luminescence, uHTS; Sentrin-specific protease 6 (Homo sapiens), Q9GZR1; Recombinant SENP6 catalytic domain, aminoluciferin luminescence; inhibition, % at 10 µM; 330,000 compounds, 1.8% hits;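 active = inhibition above about 50% at the single tested dose, limit read from the data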
# SENP8 block-1 – human SENP8 protease inhibitors, primary screen, biochemical, fluorescence, Nedd8 protein substrate, uHTS. Sentrin-specific protease 8 (Homo sapiens), Q96LD8. recombinant SENP8. inhibition, % at 20 µM. 360,000 compounds, 0.64% hits; in the data active = inhibition mostly above about 40%, no sharp cut-off; inactive = mostly below about 27%
# SENP1 inh – human SENP1 catalytic domain inhibitors, primary screen, biochemical, FRET, uHTS; Sentrin-specific protease 1 (Homo sapiens), Q9P0U3; recombinant SENP1 catalytic domain, CyPet-SUMO1-YPet FRET cleavage; inhibition, % at 10 µM; 360,000 compounds, 0.21% hits; AID 624204, 2012;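 active = inhibition at least 30% at 10 µM, raw YFP signal under a set limit, fluorescence ratio 0.5 to 1.5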
#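 Test system: hSENP1 catalytic domain, recombinant; Amount: 20 pM final SENP1 enzyme; Medium: Tris pH 8 buffer plus EDTA, NaCl, BME, BSA, NP40, catalase; Schedule: 50 min enzyme reaction, room temperature, light-protected; Technique: FRET fluorescence in CFP and YFP emission channels; Controls: no-enzyme wells low, DMSO-plus-enzyme wells high control.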
# SENP8 block-2 – SENP8 protease inhibitors, primary screen, biochemical, luminescence. 330,000 compounds, 1.2% hits. purified SENP8, Z-RLRGG-aminoluciferin cleavage. AID 2540, 2010. Sentrin-specific protease 8 (Homo sapiens), Q96LD8. inhibition, % at 10 µM; in the data active = inhibition above about 50%
# SENP8 confirm – SENP8 protease inhibitors, retest, confirmation, biochemical, luminescence, single concentration | shares compounds with SENP7 inh | Recombinant SENP8, Z-RLRGG-aminoluciferin luminescence, 60 min | inhibition, % at 12.5 µM | 6,200 compounds, 40% hits;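 active = mean inhibition across replicates above about 50%, limit read from the data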
# SENP6 confirm – SENP6 protease inhibitors, confirmation, biochemical, luminescence, single concentration. shares compounds with SENP7 inh. recombinant SENP6, Z-RLRGG-aminoluciferin luminescence. inhibition, % at 12.5 µM. 6,200 compounds, 58% hits
# SENP7 conf – SENP7 protease inhibitors, retest, confirmation, biochemical, luminescence, single concentration; shares compounds with SENP7 inh; recombinant SENP7, Z-RLRGG-aminoluciferin luminescence, 40 min; inhibition, % at 12.5 µM; 6,200 compounds, 69% hits
# Casp3 SENP sel – caspase-3 protease inhibitors, confirmation, selectivity assay for SENP inhibitor project, biochemical, single concentration | purified caspase-3, Z-DEVD-aminoluciferin luminescence, 60 min | shares compounds with SENP7 inh | AID 488918, 2010 | 6,200 compounds, 60% hits | inhibition, % at 12.5 µM;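 active = mean inhibition above about 50%, limit read from the data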
# Target sequence (P42574 28-227 limits assumed): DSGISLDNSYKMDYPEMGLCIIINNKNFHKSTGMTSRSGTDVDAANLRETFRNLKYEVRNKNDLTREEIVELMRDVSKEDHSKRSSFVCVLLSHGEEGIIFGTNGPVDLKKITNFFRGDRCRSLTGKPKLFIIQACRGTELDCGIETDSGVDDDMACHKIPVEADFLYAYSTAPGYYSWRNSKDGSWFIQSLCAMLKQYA
# SENP luc ctr – counter-screen for SENP inhibitors: luminescence interference. shares compounds with SENP7 inh. Pre-incubated SENP8/Z-RLRGG-aminoluciferin, luciferase luminescence interference. inhibition, % at 12.5 µM. 6,200 compounds, 39% hits;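 active = mean inhibition above about 50% when retested at one dose, limit read from the data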
# Numbers stand for hits; . = inactive; / = no result given.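 The calls were made as follows, unless noted: active = mean inhibition above about 50% in the one-dose retest (limit read from the data); inactive = the rest.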
SMILES,Apaf-1 inh,SENP7 inh,SENP6 inh,SENP8 block-1,SENP1 inh,SENP8 block-2,SENP8 confirm,SENP6 confirm,SENP7 conf,Casp3 SENP sel,SENP luc ctr
CCCCN(CC(=O)NC1CCCC1)C(=O)C(=O)Nc1ccc2c(c1)OCCO2,.,.,.,.,.,.,/,/,/,/,/
COc1ccc2cc(C(=O)NCc3ccco3)c(=Nc3ccc(C(=O)O)cc3)oc2c1,.,.,.,.,.,.,/,/,/,/,/
Cc1cc2ccccc2c(=O)[nH]1,.,.,.,.,.,.,/,/,/,/,/
CCC(=O)Nc1cnc(NC(=O)c2cccc(F)c2)cc1C,.,59,58,.,.,.,.,.,78,83,.
C(C#CCN1CCOCC1)#CCN1CCOCC1,/,/,/,.,.,/,/,/,/,/,/
COc1ccc(CCNC(=O)C2CCCN(S(=O)(=O)c3cnc[nH]3)C2)cc1OC (centres undefined),.,.,.,.,.,.,/,/,/,/,/
O=C(/C=C/Nc1ccc(F)c(Cl)c1)c1ccccc1,.,65,71,.,.,.,.,.,87,58,.
COc1cc(/C=C/C(=O)OCC(=O)N2CC(C)OC(C)C2)ccc1OCC#N (centres undefined),/,/,/,.,.,/,/,/,/,/,/
Cc1cc(C(=O)Nc2nc3ccc(S(C)(=O)=O)cc3s2)c(C)o1,.,93,96,.,.,.,.,89,101,94,.
O=C(Nc1ccccc1C(=O)O)c1cccc(C(=O)Nc2ccccc2C(=O)O)c1,.,.,80.3,.,.,71.3,87.1,85.7,97.8,88.3,69.9
Cc1ccc(NC(=O)c2ccco2)cc1C,.,65,67,.,.,.,50,.,80,73,52
O=C(Nc1ccc2ccccc2c1)c1ccccc1F,.,92,86,.,.,82,64,89,98,82,88
CC(=O)c1[nH]c(C)c(C(=O)N2CCCC(Nc3cccc(F)c3)C2)c1C (centres undefined),.,.,.,.,.,.,/,/,/,/,/
Cc1ccc(NC(=O)O/N=C/c2c(C)nn(C(C)(C)C)c2C)cc1Cl,.,52,52,.,.,.,.,.,.,.,.
COc1cccc2sc3ccc(C#CC4(O)CCCCC4)cc3c(=O)c12,.,87.8,93.1,.,.,89.4,90.9,95.1,99.6,81.8,.
CC(=O)c1sc(N/N=C\c2ccccc2O)nc1C,.,.,68,.,.,56,.,.,82,.,.
O=C(Nc1sc(-c2ccccc2)cc1C(=O)O)c1ccccc1,.,.,83.8,.,.,65.7,.,74.3,74.3,.,59.5
CC1(C)CC(NC(=O)C2CCC(=O)N(Cc3ccccc3F)C2)CC(C)(C)C1 (centres undefined),.,.,.,.,.,.,/,/,/,/,/
O=C(NNC(=S)NC(=O)c1ccccc1[N+](=O)[O-])c1ccccc1O,.,.,.,.,.,.,/,/,/,/,/
Cc1cc(NC(=O)CSc2nnc(-c3ccc([N+](=O)[O-])cc3)o2)no1,.,.,.,.,.,.,/,/,/,/,/
O=C(Nc1ccccc1Cl)c1cc2ccccc2o/c1=N\O,.,81,56,.,.,.,.,.,81,56,.
O=C(Nc1ccccc1)c1ccc(COc2ccccc2)cc1,.,64,.,.,.,.,.,.,.,.,.
C(=C\c1nc(-c2ccccc2)no1)/c1ccccc1,.,85,84,.,.,75,75,82,94,65,59
CCCCC1CCC(C(=O)Nc2ccc(N3CCOCC3)cc2N2CCOCC2)CC1 (centres undefined),.,.,.,.,.,.,/,/,/,/,/
Cc1cc(-c2nc3ccccc3s2)ccc1N,/,/,/,.,.,/,/,/,/,/,/
SMILES,Apaf-1 inh,SENP7 inh,SENP6 inh,SENP8 block-1,SENP1 inh,SENP8 block-2,SENP8 confirm,SENP6 confirm,SENP7 conf,Casp3 SENP sel,SENP luc ctr
O=C1/C(=C/N(C(=O)c2ccco2)c2ccc(Cl)cc2)Sc2ccccc21,/,/,/,.,.,/,/,/,/,/,/
Cc1ccc(C(=O)Nc2ccc3c(c2)OCCO3)o1,.,.,54,.,.,.,52,.,80,82,62
CCCCCCOC(=O)c1ccc(OC(=O)c2cccnc2)cc1,.,.,53,.,.,.,.,.,.,.,.
CCN(CC(=O)Nc1c(F)cccc1F)C(=O)c1ccc(NC(=O)CC2SC(N3CCCC3)=NC2=O)cc1 (centres undefined),.,.,.,.,.,.,/,/,/,/,/
COc1cc(OC)cc(C(=O)NC(C)CNc2ccc(Cl)cc2[N+](=O)[O-])c1 (centres undefined),.,.,.,.,.,.,/,/,/,/,/
O=C(O)c1ccc(-n2cc(C(=O)c3ccccc3O)cn2)cc1,.,78.0,84.2,.,.,77.9,80.9,78.6,93.2,91.3,85.0
C=CCNc1ncnc2c1ncn2[C@H]1CN(CCN2CCOCC2)C[C@@H](CO)O1,/,/,/,.,.,/,/,/,/,/,/
Cc1cc(C)cc(C(=O)NCC(=O)OCC(=O)NC2CC2)c1,.,.,.,.,.,.,/,/,/,/,/
Cc1[nH]n(-c2cccc(Cl)c2)c(=O)c1C=NCc1ccco1,.,.,52.5,.,.,.,.,.,.,.,.
O=C(Nc1nc(-c2ccc3c(c2)OCCO3)cs1)c1ccco1,.,89,86,.,.,83,86,86,97,75,90
O=[N+]([O-])c1ccccc1N/N=C/c1ccccc1,.,95,63,.,.,61,.,.,.,.,.
Cc1cc(O)ccc1Nc1nc(-c2cccs2)cs1,.,.,70,.,.,70,.,95,100,78,94
CCOC(=O)C(=O)Nc1ccc(OCc2ccccc2)cc1,.,.,.,.,.,.,/,/,/,/,/
CCc1nnc(NC(=O)c2oc3ccccc3c2COC(C)C)s1,.,.,.,.,.,.,/,/,/,/,/
